What was measured:
[1] = target: T1, Potassium-transporting ATPase (Rattus norvegicus, UniProt P09626); assay: Inhibition of rat isolated gastric (H(+)/K(+))-ATPase.; assay type: tissue-based, Stomach
Summary of the method: (§1)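 (H+/K+)-ATPase activity measured in lyophilized gastric vesicles; compounds dissolved in DMSO, then diluted into pH 7.0 buffer. IC50 given as mean ± range (n = 2) or as a single observed value (n = 1).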

Rattus norvegicus [2] = assay: Percentage inhibition of rat gastric secretion following 10 uM/Kg i.v.
Rattus norvegicus [3] = assay: The compound was evaluated for the percentage inhibition of rat gastric secretion at a dose of 10 umol/kg on intravenous administration; d = Compound was too insoluble for intravenous administration; assay type: functional, organism-based; details: Stomach
Rattus norvegicus [4] = assay: The compound was evaluated for the gastric antisecretory activity in the lumen-perfused rat on intravenous administration; assay type: functional; details: Stomach
[5] = target: T2, Potassium-transporting ATPase (Rattus norvegicus) (UniProt P09626+P18598); assay: The compound was evaluated for the inhibition of gastric H+/K+ ATPase at 100 uM; assay type: tissue-based; details: Stomach
[6] = target: T2, Potassium-transporting ATPase (Rattus norvegicus); assay: The compound was evaluated for the inhibition of gastric H+/K+ ATPase at 10 uM; assay type: tissue-based; details: Stomach
Canis familiaris [7] = assay: The compound was evaluated for the gastric antisecretory activity in the Heidenhain pouch dog for a dose of 1 umol/kg on intravenous administration; assay type: functional; details: Canis lupus familiaris, Stomach
Summary of the method: (§2)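 Conscious Heidenhain pouch dogs dosed intravenously; inhibition of gastric acid secretion measured.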

Canis familiaris [8] = assay: The compound was evaluated for the gastric antisecretory activity in the Heidenhain pouch dog for a dose of 4 umol/kg on intravenous administration; assay type: functional; details: Canis lupus familiaris, Stomach; summary of the method: as §2
Canis familiaris [9] = assay: The compound was evaluated for the gastric antisecretory activity in the Heidenhain pouch dog for a dose of 1 umol/kg on intravenous administration.; assay type: functional; details: Canis lupus familiaris, Stomach; summary of the method: as §2
[10] = target: T2, Potassium-transporting ATPase (Rattus norvegicus); assay: The compound was evaluated for the inhibition of gastric (H(+)/K(+))-ATPase at 100 uM; assay type: protein-complex assay; details: Stomach
[11] = target: T2, Potassium-transporting ATPase (Rattus norvegicus); assay: The compound was evaluated for the inhibition of gastric (H(+)/K(+))-ATPase at 30 uM; details: Stomach
[12] = target: Potassium-transporting ATPase (Rattus norvegicus, UniProt P09626+P18598); assay: The compound was evaluated for the inhibition of gastric (H(+)/K(+))-ATPase; Compound was insoluble; assay type: protein-complex assay, Stomach; summary of the method: as §1
[13] = target: T1, Potassium-transporting ATPase; assay: The compound was evaluated for the inhibition of gastric H+/K+ ATPase; assay type: tissue-based, Stomach; summary of the method: as §1
Rattus norvegicus [14] = assay: The compound was evaluated for the percentage inhibition of rat gastric secretion at a dose of 10 umol/kg on intravenous administration; assay type: functional; details: Stomach

T1 sequence (P09626 whole entry): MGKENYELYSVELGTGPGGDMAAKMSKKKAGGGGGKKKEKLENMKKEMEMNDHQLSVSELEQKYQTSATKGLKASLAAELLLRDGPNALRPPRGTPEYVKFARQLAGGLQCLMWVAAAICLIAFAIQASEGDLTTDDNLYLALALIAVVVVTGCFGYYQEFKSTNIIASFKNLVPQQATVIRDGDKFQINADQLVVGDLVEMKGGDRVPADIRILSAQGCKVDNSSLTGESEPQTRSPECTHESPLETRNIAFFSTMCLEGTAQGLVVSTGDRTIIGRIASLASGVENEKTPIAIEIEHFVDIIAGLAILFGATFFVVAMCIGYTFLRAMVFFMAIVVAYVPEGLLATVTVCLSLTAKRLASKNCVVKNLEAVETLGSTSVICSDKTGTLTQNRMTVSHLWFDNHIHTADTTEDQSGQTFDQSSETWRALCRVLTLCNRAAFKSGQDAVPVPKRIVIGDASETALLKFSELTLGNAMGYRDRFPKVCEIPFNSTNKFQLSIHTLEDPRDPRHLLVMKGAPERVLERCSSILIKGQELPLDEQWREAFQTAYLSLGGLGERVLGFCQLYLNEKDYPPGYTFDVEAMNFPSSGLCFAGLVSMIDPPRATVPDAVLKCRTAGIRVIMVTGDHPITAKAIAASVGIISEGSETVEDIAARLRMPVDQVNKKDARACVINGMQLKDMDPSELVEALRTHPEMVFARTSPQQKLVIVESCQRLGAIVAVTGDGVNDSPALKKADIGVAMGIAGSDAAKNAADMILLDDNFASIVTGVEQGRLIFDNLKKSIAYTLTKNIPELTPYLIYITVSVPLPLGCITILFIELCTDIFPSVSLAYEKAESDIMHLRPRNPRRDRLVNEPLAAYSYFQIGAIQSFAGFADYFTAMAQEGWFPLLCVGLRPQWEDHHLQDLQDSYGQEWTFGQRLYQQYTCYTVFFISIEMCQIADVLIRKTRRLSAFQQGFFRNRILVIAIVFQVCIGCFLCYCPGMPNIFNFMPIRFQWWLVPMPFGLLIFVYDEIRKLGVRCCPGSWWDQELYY
T1 sequence (P18598 whole entry, further chain): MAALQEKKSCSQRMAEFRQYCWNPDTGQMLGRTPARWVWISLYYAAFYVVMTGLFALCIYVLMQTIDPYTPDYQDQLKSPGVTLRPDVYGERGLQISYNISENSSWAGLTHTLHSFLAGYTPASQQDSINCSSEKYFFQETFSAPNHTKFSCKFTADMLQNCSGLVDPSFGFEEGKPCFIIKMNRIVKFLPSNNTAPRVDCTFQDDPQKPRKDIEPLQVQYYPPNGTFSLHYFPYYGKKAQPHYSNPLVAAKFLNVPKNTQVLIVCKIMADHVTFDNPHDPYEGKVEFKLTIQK
Chain of Potassium-transporting ATPase (Rattus norvegicus, UniProt P09626+P18598) (P09626 whole entry): as the sequence (P09626 whole entry) above
Chain of Potassium-transporting ATPase (Rattus norvegicus, UniProt P09626+P18598) (P18598 whole entry): as the sequence (P18598 whole entry, further chain) above

Row | Structure (SMILES) | IC50 [1] [nM] | Inhibition (Rattus norvegicus [2]) [%] | other results
1 | Cc1ccccc1N1CCc2c1nc1c(C)cccc1c2Nc1ccccc1 | 1100 | 0 | –
2 | CNc1nc2c(OC)cccc2c2c1CCN2c1ccccc1C | 250 | 49 | –
3 | COc1ccccc1N1CCc2c(O)nc3c(OC)cccc3c21 | – | – | inhibition (Rattus norvegicus [3]): Too insoluble
4 | Cc1ccccc1-n1ccc2c(NCCCO)nc3c(C)cccc3c21 | 410 | 30 | –
5 | Cc1ccccc1N1CCc2c(NC(N)=O)nc3c(C)cccc3c21 | 1990 | – | inhibition (Rattus norvegicus [3]): Too insoluble
6 | COc1cccc2c1nc(C)c1ccn(-c3ccccc3C)c12 | 640 | 48 | ED50 (Rattus norvegicus [4]): 7.08 µmol/kg
7 | CNc1nc2c(C)cccc2c2c1ccn2-c1ccccc1C | 290 | 61 | –
8 | Cc1ccccc1-n1ccc2c(Cl)nc3c(C)cccc3c21 | – | – | inhibition [5]: 30%; inhibition [6]: 2%
9 | COc1ccccc1N1CCc2c(N)nc3c(OC)cccc3c21 | 440 | 20 | –
10 | CCOC(=O)c1cc(Nc2ccccc2C)c2cccc(OC)c2n1 | 850 | – | ED50 (Rattus norvegicus [4]): 8.2 µmol/kg
11 | Cc1ccccc1-n1ccc2c(NCCO)nc3c(C)cccc3c21 | 170 | 48 | –
12 | CNc1nc2c(C)cccc2c2c1CCN2c1ccccc1C | 180 | 72 | inhibition in vivo at 1 µmol/kg (Canis familiaris [7]): 67%; inhibition in vivo at 4 µmol/kg (Canis familiaris [8]): 95%; ED50 (Rattus norvegicus [4]): 2.8 µmol/kg
13 | Cc1ccccc1N1CCc2c(N)nc3c(C)cccc3c21 | 220 | 63 | inhibition in vivo at 1 µmol/kg (Canis familiaris [9]): 53%; ED50 (Rattus norvegicus [4]): 4.3 µmol/kg
14 | CNc1nc2c(C)cccc2c2c1CCN2c1ccc(OC)cc1C | 280 | 67 | –
15 | Cc1ccccc1-n1ccc2c(NCCCCO)nc3c(C)cccc3c21 | 220 | 47 | –
16 | COc1ccccc1N1CCc2c1c1cccc(OC)c1[nH]c2=O | 33400 | – | –
17 | Cc1ccccc1N1CCc2c1nc1c(C)cccc1c2Cl | – | – | inhibition [10]: 8%
18 | COc1ccccc1N1CCc2cnc3c(OC)cccc3c21 | 1290 | 31 | –
19 | COc1nc2c(C)cccc2c2c1CCN2c1ccccc1C | – | – | inhibition (Rattus norvegicus [3]): Too insoluble; inhibition [11]: 0%
20 | COc1cccc2c3c(c(NCCO)nc12)CCN3c1ccccc1C | 280 | 67 | –
21 | COc1cccc2c3c(c(C(=O)Nc4ccccc4C)nc12)CCN3c1ccccc1C | – | – | IC50 [12]: Insoluble
22 | CSc1nc2c(C)cccc2c2c1CCN2c1ccccc1C | – | – | inhibition (Rattus norvegicus [3]): Too insoluble; inhibition [11]: 0%
23 | Cc1ccccc1N1CCc2cnc3c(C)cccc3c21 | 980 | 47 | ED50 (Rattus norvegicus [4]): 16.2 µmol/kg
24 | Cc1ccccc1N1CCc2c(N(C)C)nc3c(C)cccc3c21 | 1030 | 56 | ED50 (Rattus norvegicus [4]): 7.2 µmol/kg
25 | COc1ccccc1N1CCc2c(Cl)nc3c(OC)cccc3c21 | – | – | IC50 [13]: 10700 nM; inhibition in vivo at 10 µmol/kg (Rattus norvegicus [14]): 19%
26 | Cc1ccccc1N1CCc2c(CO)nc3ccccc3c21 | 1230 | 33 | –
27 | Cc1ccccc1N1CCc2c(Cl)nc3c(C)cccc3c21 | – | – | inhibition [6]: 25%; inhibition in vivo at 10 µmol/kg (Rattus norvegicus [14]): 15%
28 | CNC(=O)Nc1nc2c(C)cccc2c2c1CCN2c1ccccc1C | 4970 | – | inhibition (Rattus norvegicus [3]): Too insoluble
